Assay outcomes (PubChem BioAssay)
Rows were chosen to be rich in hits. Some 1.8% of all compounds tested hit in one or more screens of this group.
mABHD4 FP: inhibitors of mouse ABHD4 | Q8VD66 | purified mABHD4, FP-Rh probe fluorescence polarization | inhibition, % at 8.92 µM | hit rate 0.54% among 370,000;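 active = inhibition exceeding the mean over every tested compound plus 3 SD, cut at about 30% in these data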;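 note: 0% = plate median of compound wells and 100% = S159A mutant with DMSO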
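Test system: mouse ABHD4 enzyme, wild type. Reagent: FP-Rh fluorescent activity-based probe, added after compound pre-incubation. Timing: pre-incubation 45 min, probe exposure 60 min, at 25 °C. Technique: FP readout, ex 525 nm / em 598 nm. Benchmarks: high control S159A mutant with DMSO, low control median of compound wells.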
HTRA1 inhibitor: inhibitors of human serine peptidase HTRA1 | recombinant HTRA1, FP-rhodamine activity-based probe, fluorescence polarization | inhibition, % at 5.96 µM | hit rate 0.5% among 340,000 | AID 504803; in the data active = inhibition above about 36%;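 note: 0% = enzyme with DMSO and 100% = wells lacking enzyme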
Target sequence (Q92743 whole entry, looked up): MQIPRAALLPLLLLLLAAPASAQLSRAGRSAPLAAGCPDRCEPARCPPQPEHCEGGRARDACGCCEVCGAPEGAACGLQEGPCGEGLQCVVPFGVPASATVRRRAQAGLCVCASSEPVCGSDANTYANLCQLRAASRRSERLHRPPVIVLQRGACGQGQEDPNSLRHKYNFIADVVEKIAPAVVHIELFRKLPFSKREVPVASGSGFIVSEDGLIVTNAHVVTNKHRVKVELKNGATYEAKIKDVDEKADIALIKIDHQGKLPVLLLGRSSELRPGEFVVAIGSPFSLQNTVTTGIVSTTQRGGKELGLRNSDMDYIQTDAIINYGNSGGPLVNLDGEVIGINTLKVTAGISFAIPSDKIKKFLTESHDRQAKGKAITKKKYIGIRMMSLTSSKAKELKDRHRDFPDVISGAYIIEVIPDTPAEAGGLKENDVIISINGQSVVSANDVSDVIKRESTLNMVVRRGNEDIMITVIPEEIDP
TCR CD3 inh: inhibitors of human TCR-CD3 interaction. inhibition, % at 9.4 µM. hit rate 0.37% among 360,000. TAMRA-labeled TCR probe fluorescence, biochemical; in the data active = inhibition above about 19%;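 note: recombinant mutant TCR 2C K166C tagged with TAMRA read by polarization; 0% = receptor in buffer alone and 100% = receptor with positive control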
DDE Tn7 FP inh: disrupts Tn7 cyclic peptide binding to fibrin D-Dimer-E complex | P02675 | FP displacement of FITC-Tn7 peptide from fibrin DD(E); 0% = median of compound wells per plate | inhibition, % at 8.3 µM | hit rate 0.13% among 370,000;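 active = inhibition above the mean of compounds falling within the control limits plus 3 SD of them, cut at about 14% in these data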;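 note: 0% = plate median of compound wells and 100% = 10 µM Aha-Tn7 peptide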
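System: human fibrin DD(E); quantity: Fibrin-DD(E) at 2 µM final; also added: fluorescent Tn7 probe at 0.1 µM; compound dosing: single nominal test concentration of 8.3 µM per compound; schedule: 10 min preincubation, 3 h with tracer, room temperature; detection: fluorescence polarization of the labelled Tn7 tracer; repeats: one replicate per compound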
SIAE primary: human SIAE inhibition, primary screen; inhibition, % at 9.66 µM; SIAE FP-Rh probe binding, fluorescence polarization; AID 1053197; hit rate 0.69% among 370,000;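 active = inhibition above a cutoff: mean of compounds within the control limits plus 3 SD of those, cut at about 17% in these data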;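 note: 0% = plate median of compound wells and 100% = probe without SIAE protein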
DDE Tn6 FP inh: disrupts Tn6 cyclic peptide binding to fibrin D-Dimer-E complex; Fibrin DD(E) TRITC-Tn6 fluorescence polarization displacement; inhibition, % at 8.3 µM; hit rate 0.21% among 370,000;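 active = inhibition above a per-campaign cutoff: mean of compounds within control limits plus 3 SD, cut at about 15% in these data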;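 note: 0% = median of all compound wells on the plate and 100% = blocking peptide control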
DDE Tn6 FP ctr: DD(E)-Tn6 binding inhibition, counter-screen | shares compounds with DDE Tn6 FP inh | hit rate 2% among 680 | Fibrin DD(E), TRITC-Tn6 fluorescence polarization displacement; 0% = median of compound wells, not DMSO | inhibition, % at 8.3 µM;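 active = inhibition above the mean of test compounds lying between the control limits plus 3 SD of those, cut at about 14% in these data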;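 note: 0% = median of compound wells and 100% = wells with Aha-Tn7 blocking peptide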
DDE Tn6 confirm: confirmation of inhibitors of Tn6 binding to human fibrin DD(E) | shares compounds with DDE Tn6 FP inh | FP displacement of TRITC-Tn6 peptide from DD(E); 0% = per-plate median of test wells | inhibition, % at 8.3 µM | hit rate 10% among 680 | AID 720631;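 active = inhibition above the mean of compounds lying within the control limits plus 3 SD, cut at about 16% in these data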;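 note: 100% = high control wells holding a competing inhibitor peptide at 10 µM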
An asterisk follows results filed as active; . = no result shown.

SMILES | mABHD4 FP | HTRA1 inhibitor | TCR CD3 inh | DDE Tn7 FP inh | SIAE primary | DDE Tn6 FP inh | DDE Tn6 FP ctr | DDE Tn6 confirm
CCCC(CCC)=NNc1ccc(S(=O)(=O)Nc2ccccc2OC)cc1[N+](=O)[O-] | 3 | -5 | 9 | -1 | -1 | 3 | . | .
CCC(C)[C@H](NC(=O)NCc1ccc(Cl)cc1)C(=O)OC (stereo partly drawn) | -2 | -4 | 3 | 4 | 1 | 17* | -3 | -8
COc1cccc(CNS(=O)(=O)c2cc3c(cc2Br)CC(C)N3C(C)=O)c1 (stereo not drawn) | 4 | . | . | -1 | 4 | -5 | . | .
Cc1c(/C=N/NC(N)=O)c2ccccn2c1C(=O)c1ccc(F)cc1 | -4 | -5 | -5 | -2 | 13 | 0 | . | .
CC(O)(c1ccccc1)c1nc(-c2cccc(C#N)c2)cs1 (stereo not drawn) | -3 | . | -10 | -5 | -6 | -1 | . | .
C/C(CC(=O)NCc1ccc(Cl)cc1)=N\NC(=O)c1ccccc1F | 3 | 5 | -3 | 7 | 10 | 16* | -4 | -14
O=c1c2cc3cc(Cl)ccc3nc2ncn1Cc1ccc(Oc2ccccc2)cc1 | 5 | . | . | -2 | 3 | 1 | . | .
Cc1ccc(S(=O)(=O)N2CCN(C(=O)COC(=O)C3CCC3)CC2)cc1 | 10 | -2 | 8 | 3 | -1 | 18* | 11 | 4
COc1cccc(C(=O)NCc2ccc3c(c2)cc(C)n3C)c1 | 10 | 13 | 6 | 1 | 3 | 22* | -3 | -6
COc1ccc(C(OC(=O)c2ccco2)C(=O)NC(C)(C)C)cc1 (stereo not drawn) | -3 | 2 | 9 | 2 | 2 | -3 | . | .
CCOCCCNC(=O)CSCc1nc(-c2ccc(SC)cc2)oc1C | -9 | -5 | -2 | -5 | 3 | -6 | . | .
CCc1ccc(NC(=S)Nc2cc(OC)c(NC(=O)C(C)C)cc2OC)cc1 | 28 | 10 | 4 | -5 | 8 | 25* | 2 | 2
Cc1cccc(NC(=O)COc2coc(CN3CCN(c4ccccc4)CC3)cc2=O)c1 | 9 | 3 | 2 | -3 | 0 | 5 | . | .
Cc1ccc(S(=O)(=O)N2CCN(c3nc(C)c4c(c3C#N)CC(C)(C)OC4)CC2)cc1 | 0 | -10 | 10 | 1 | 4 | 16* | 0 | -5
COc1ccc(N2C(=O)CCC2=O)cc1 | -1 | 0 | -3 | -1 | 0 | 1 | . | .
Cc1c(C(=O)Nc2ccc(S(=O)(=O)N(C)C3CCN(C)CC3)cc2)oc2c(Cl)cccc12 | 3 | -20 | 7 | 2 | -5 | 9 | . | .
COc1ccccc1CN1CC(C(=O)NCCc2ccc(C)o2)CCC1=O (stereo not drawn) | 8 | -1 | 11 | 6 | -1 | 20* | 8 | 4
Cc1c(Cl)cn2c(=O)cc(CN3CCN(c4ccccc4)CC3)nc2c1Cl | 0 | -7 | -3 | 6 | 1 | 15* | 6 | 2
COc1cc(OC)c(C2C(C(=O)N3CCOCC3)=C(C)NC3=C2C(=O)CC(C)(C)C3)cc1OC (stereo not drawn) | -2 | 1 | 4 | -2 | 4 | 17* | 0 | -6
CCN(c1ccccc1)S(=O)(=O)c1cc(C(=O)NCC(c2ccc(OC)cc2)N(C)C)ccc1C (stereo not drawn) | 23 | -7 | 0 | 6 | 0 | 17* | -1 | -8
CCn1c(SCC(=O)c2ccc(O)c(O)c2)nnc1-c1ccccc1 | 18 | 28 | 16 | 5 | 7 | 5 | . | .
C=CCOC(=O)N1CCN(C(=O)c2ccc3c(c2)nc(C)n3C2CCCC2)CC1 | 2 | . | . | 2 | 3 | -8 | . | .
COc1ccc(/C=C\C(=O)NCc2ccc3c(c2)cc(C)n3C)cc1OC | -18 | 1 | 18 | -1 | -8 | 30* | 1 | 5
O=C(CCc1c[nH]c2ccccc12)Nc1ccc(Nc2cccnc2)c(Br)c1 | 14 | . | -6 | -4 | 17 | -3 | . | .
COc1ccc(C(=O)NCc2ccc3c(c2)cc(C)n3C)cc1OC | 17 | 12 | 8 | 4 | -2 | 37* | 1 | 1
SMILES | mABHD4 FP | HTRA1 inhibitor | TCR CD3 inh | DDE Tn7 FP inh | SIAE primary | DDE Tn6 FP inh | DDE Tn6 FP ctr | DDE Tn6 confirm
CCCC(NC(=O)CNC(=O)C(C)(C)C)C(=O)O (stereo not drawn) | -1 | 7 | 8 | 3 | 0 | 16* | 3 | 2
Cn1c(N)c(C(=O)COC(=O)CC2CC3CCC2C3)c(=O)n(C)c1=O (stereo not drawn) | -1 | -4 | 5 | 7 | 1 | 16* | 9 | 6
COc1ccc(Cl)cc1NC(=O)COC(=O)CCNC(C)=O | 4 | 2 | 5 | 6 | -4 | 17* | 9 | 5
O=C(O)c1ccccc1Sc1c([N+](=O)[O-])cc(C(F)(F)F)cc1[N+](=O)[O-] | 11 | 1 | 1 | 12 | 4 | 35* | 0 | 0
CC1(C)CC2CC(C)(CN2S(=O)(=O)c2ccc(C(=O)Nc3cc(S(=O)(=O)N4CCOCC4)ccc3Cl)cc2)C1 (stereo not drawn) | 7 | -28 | 5 | -1 | -10 | 2 | . | .
COc1cccc(NC(=O)CN2C(=O)NC3(CCCCCC3)C2=O)c1 | -1 | 0 | -2 | 5 | 5 | 15* | 5 | -1
COc1ccc(C(NC(=O)C(C)C)c2ccc3cccnc3c2O)cc1 (stereo not drawn) | 11 | 34 | -5 | 0 | 11 | -4 | . | .
Cc1cc(C(=O)N/N=C/c2cccc([N+](=O)[O-])c2)c2ccccc2n1 | 4 | -3 | -5 | 2 | 3 | -3 | . | .
COC(=O)C1CN(Cc2cn(Cc3ccc(Cl)cc3)nn2)CCS(=O)(=O)N1Cc1ccc(C)cc1 (stereo not drawn) | -5 | . | . | 2 | 0 | 5 | . | .
